Screening results deposited in PubChem by Sanford-Burnham Center for Chemical Genomics.
Shown are actives, neighbours in structure and some others; about 2.3% of the full set was active somewhere.
STEP inh: blocks human striatal-enriched tyrosine phosphatase. AID 588621. 360,000 compounds, 0.25% hits. recombinant STEP, OMFP fluorogenic substrate, fluorescence. P54829. inhibition, % at 20 µM;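 active means inhibition at 20 µM, scaled per plate between control wells, above about 37%, limit read from the data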;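 further: 0% = DMSO with enzyme and substrate and 100% = substrate only without enzyme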
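Assay system: isolated STEP enzyme / Timing: 20 min at room temperature, dark / Doses: 20 µM, 1% DMSO / Technique: fluorescence intensity, excitation 480 nm, emission 540 nm / Reagent: fluorogenic phosphatase substrate OMFP at 25 µM final / Measure: percent inhibition scaled to no-enzyme and uninhibited-enzyme controls, plate-pattern corrected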
DNMT1 inh: inhibitors of human DNMT1; inhibition (reported as % activation of signal), % at 10 µM; DNMT1 molecular beacon, Hinp1I cleavage, fluorescence; 360,000 compounds, 0.83% hits; AID 588458; in the data active means inhibition above about 50%
Scp1 inh: inhibitors of human Scp-1 phosphatase; Recombinant Scp1, phosphopeptide, malachite green phosphate absorbance; AID 493091; Q9GZU7; inhibition, % at 20 µM; 340,000 compounds, 0.88% hits;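 active means inhibition above about 50% at 20 µM, limit read from the data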;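 further: plate controls were DMSO wells with enzyme for no effect and wells lacking enzyme for full effect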
Target sequence (Q9GZU7 76-261 limits assumed): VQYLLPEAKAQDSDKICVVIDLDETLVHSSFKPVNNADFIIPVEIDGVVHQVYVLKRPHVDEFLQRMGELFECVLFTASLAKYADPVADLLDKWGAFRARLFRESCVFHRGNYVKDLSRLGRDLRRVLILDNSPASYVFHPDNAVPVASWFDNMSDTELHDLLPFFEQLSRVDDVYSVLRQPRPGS
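Test system: SCP-1 phosphatase catalytic domain, residues 76-261 | Compound dosing: One concentration, 20 µM, with 1.0% DMSO | Schedule: 45 min room-temperature reaction, 5 min colour, 30 min stabiliser | Detection: Absorbance at 630 nm | Read-out basis: % inhibition of SCP-1 phosphate liberation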
LMPTP block: LMPTP (human) inhibition. recombinant LMPTP-A, OMFP fluorogenic substrate, fluorescence intensity. inhibition, % at 20 µM. 360,000 compounds, 0.22% hits. P24666;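 active means compounds that cut the enzyme signal by at least half of the control window in the single-dose screen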;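 further: plate controls were DMSO wells with enzyme plus substrate for no effect and substrate without enzyme for full effect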
Target sequence (P24666 whole entry, looked up): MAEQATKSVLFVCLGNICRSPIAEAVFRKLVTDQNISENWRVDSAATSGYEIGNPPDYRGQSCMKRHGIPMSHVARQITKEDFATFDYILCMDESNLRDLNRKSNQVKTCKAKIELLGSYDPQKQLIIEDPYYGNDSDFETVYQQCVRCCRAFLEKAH
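Assay system: LMPTP-A enzyme. Input: 0.625 nM LMPTP-A final. Probe or stimulus: 400 µM OMFP. Compound dosing: single 20 µM dose. Schedule: 50 min dark incubation at room temperature. Detection: fluorescence intensity of OMFP turnover product. Read-out: percent inhibition versus substrate-only and uninhibited controls. Benchmarks: no-enzyme low control, uninhibited high control.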
Rpn11 inh: blocks the human proteasome subunit Rpn11 | inhibition, % at 20 µM | 360,000 compounds, 0.59% hits | O00487 | human 26S proteasome, Ub4-pepOG fluorescence polarization; 20S core pre-blocked with epoxomicin;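 active means inhibition at 20 µM, scaled to each plate's controls, above about 33%, limit read from the data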
SUMO1-SIM PPI: alters human SUMO1 binding to SIM partners; P63165; SUMO1 binding to a labelled peptide, TR-FRET, 1 h; inhibition, % at 20 µM; 360,000 compounds, 0.33% hits; in the data active means inhibition above about 37%
Target sequence (P63165 whole entry, looked up): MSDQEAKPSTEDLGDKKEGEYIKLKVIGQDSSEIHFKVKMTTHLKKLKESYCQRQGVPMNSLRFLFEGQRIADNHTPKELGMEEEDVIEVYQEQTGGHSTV
An asterisk follows results filed as active; . = no result shown.

SMILES	STEP inh	DNMT1 inh	Scp1 inh	LMPTP block	Rpn11 inh	SUMO1-SIM PPI
O=C(Nc1ccccc1C(=O)O)c1ccc2c(c1)C(=O)N(c1cccc([N+](=O)[O-])c1)C2=O	19.8	1.8	0.8	15.5	8.7	-5.5
Cc1ccc2[nH]c(=O)c(C(c3nnnn3CC3CCCO3)N3CCOCC3)cc2c1 (stereo unspecified)	-5.1	1.8	-4.7	-0.5	2.4	-13.3
O=C1C(=Cc2ccco2)CCC1=Cc1ccco1	97.2*	34.4	80.1*	64.3*	.	121.2*
COc1ccc2nc3cc(Cl)ccc3c(Nc3cc(C(C)C)c(O)cc3C)c2c1	13.3	-4.0	-3.0	5.4	-1.5	3.0
COc1ccc(C2CC(=O)c3cc(OC)c(OC)cc32)cc1OC (stereo unspecified)	-1.8	0.2	-5.1	-0.8	-2.6	-0.7
COCCC1CCCCN1C(=O)c1cccc(OC2CCN(S(C)(=O)=O)CC2)c1 (stereo unspecified)	0.0	2.5	-10.2	0.2	-10.2	-7.5
CC1(c2nnc(-c3ccncc3)o2)CC(c2cccc(Cl)c2)=NO1 (stereo unspecified)	3.0	1.8	-2.3	-1.1	2.2	2.4
Cc1occc1C(=O)N1CCCC(N2CCN(c3ccccc3F)CC2)C1 (stereo unspecified)	-4.5	1.6	-4.8	-0.2	5.8	-3.8
COc1ccc(N2CCN(C(=O)c3c(-c4c(F)cccc4Cl)noc3C)CC2)cc1	-4.4	-0.7	-7.8	0.6	-20.8	9.4
NC(=O)c1cc[n+](CC2=C(C(=O)O)N3C(=O)[C@@H](NC(=O)C(c4ccccc4)S(=O)(=O)[O-])[C@H]3SC2)cc1 (stereo partly specified)	96.8*	97.9*	84.8*	15.4	38.4	81.7*
Cc1noc(C)c1S(=O)(=O)Nc1ccc2c(c1)C(=O)N([C@H](C)CO)C[C@H](C)[C@@H](CN(C)C(=O)Nc1ccccc1)O2	-0.1	2.6	79.3*	-1.8	0.0	4.2
Cc1cccc(Nc2cc(C)c3c(O)cccc3n2)c1C	5.3	-29.3	-12.2	68.6*	4.2	-3.9
CCOC(=O)c1c(C)[nH]c(C(=O)N/N=C/c2cc([N+](=O)[O-])ccc2O)c1C	4.6	-0.4	-7.5	65.1*	3.1	-12.2
Cc1ccc(NC(=S)NN(C)c2nc(C)cnc2C)cc1	-2.0	4.7	-8.3	-1.4	-3.0	39.9*
Clc1ccc2c(c1)-c1ccccc1C1=NCCN12	-1.6	50.9*	.	4.9	5.3	2.4
O=S(=O)(NCC(O)COCc1ccco1)c1cccs1 (stereo unspecified)	2.2	7.8	64.6*	-0.5	-2.9	1.8
CCn1cc(C(=O)O)c(=O)c2cnc(N3CCN(C(=S)NC(=O)c4ccc(Cl)cc4Cl)CC3)nc21	2.7	2.2	-5.8	51.2*	5.5	11.8
O=C(CSc1nnc(CNC(=O)c2ccccc2)o1)NCC1CCCO1 (stereo unspecified)	-1.1	1.6	-6.0	1.0	-2.6	5.9
Cc1ccc(C)c(N2CCN(C(=O)c3cc(S(=O)(=O)N4CCOCC4)ccc3F)CC2)c1	0.6	-2.0	-4.6	0.2	-3.7	-1.1
CNC(=O)COc1coc(CN2CCN(c3cccc(Cl)c3)CC2)cc1=O	-1.0	2.4	0.8	-1.2	-4.6	0.8
O=C(Nc1ccccc1)C1=C[C@@H](c2coc3ccccc3c2=O)C[C@@H](OCCCCO)O1	0.6	-2.5	-4.4	-0.8	4.2	-0.4
COc1cc([N+](=O)[O-])ccc1-c1ccc(/C=N\n2cnnc2)o1	30.6	3.8	12.0	21.6	.	-3.6
COCCn1c(SCC#N)nnc1-c1ccc([N+](=O)[O-])cc1	1.1	-2.0	-3.5	-0.5	0.2	-21.3
COc1cccc(OCc2cc(C(=O)N(Cc3ccccc3)CC3CC3)no2)c1	0.4	-2.4	-14.9	5.9	1.3	2.1
CCc1nc2ccc(C(=O)NCc3ccc(OC)cc3)cn2c1N(CC)CCOC	-1.5	1.8	.	-1.2	-7.4	0.9
SMILES	STEP inh	DNMT1 inh	Scp1 inh	LMPTP block	Rpn11 inh	SUMO1-SIM PPI
COc1ccc(NC(=O)CN(C)C(=O)c2cc3c(s2)CCC3)cc1	23.1	96.8*	85.9*	64.3*	.	75.6*
CC(C)(C)Cc1c(-c2cccc(Br)c2)nc2ccc(Cl)cn12	3.3	5.8	.	1.2	22.0	2.3
CC(=O)c1ccc(CC2SC(N)=NC2=O)cc1 (stereo unspecified)	28.1	-1.4	6.4	-0.1	5.1	4.9
CCOc1cc(/C=C2\C(=O)N(c3ccc(C(N)=O)cc3)N=C2C)ccc1OC(=O)c1cccs1	31.8	30.2	22.1	17.9	-15.2	74.5*
CC(C)(C)S(=O)(=O)N1C[C@@H]2CC/C=C\C/C=C\2[C@H]1CCO	-1.5	5.8	-10.9	-1.3	-4.6	0.9
O=C(Nc1nc2ccccc2s1)C1CCCN1S(=O)(=O)c1ccc(Cl)cc1 (stereo unspecified)	-2.2	-3.6	4.7	1.7	-19.7	-0.1
Oc1ccc(C[C@H]2CN([C@@H](Cc3ccccc3)CN3CCC[C@@H]3CN3C(=S)NC[C@@H]3Cc3ccccc3)C(=S)N2CC2CCCCC2)cc1	8.1	-8.1	.	5.9	-0.2	10.2
O=C(COC(=O)c1c2c(nc3ccccc13)/C(=C/c1ccco1)CC2)NC1CCCC1	18.4	86.4*	77.8*	47.5	34.7	18.0
O=C(N/N=C/C(Br)=C/c1ccccc1)c1n[nH]c2c1CCC2	1.1	57.3*	6.0	4.5	6.1	0.1
N#C/C(=C\c1ccc(-c2ccc(C(=O)O)cc2)o1)c1nc2ccccc2[nH]1	60.3*	-0.7	56.9*	8.4	.	2.7
O=C(Cc1ccc(-n2c(=O)c3ccccc3n(Cc3ccc(F)cc3)c2=O)cc1)NCC1CCCO1 (stereo unspecified)	2.0	0.6	-30.4	0.0	1.0	40.0*
COc1cc(C2C(C#N)=C(N)Oc3cc(C)oc(=O)c32)cc(OC)c1OC (stereo unspecified)	0.4	-0.7	-16.9	-0.6	1.3	9.6
COC(=O)C1=C(C(=O)OC)SC(=C2C(=S)C(C)(C)N(C(=O)CC(C)C)c3ccccc32)S1	9.8	-11.3	-6.2	9.3	7.5	-35.5
N#C/C(=C/c1ccc(-c2cc([N+](=O)[O-])ccc2Cl)o1)C(N)=O	7.6	38.8	44.7	33.9	-1.2	39.4*
O=C(CN1C(=O)COc2ccc(Cl)cc21)NC1CC1	-0.3	3.0	4.0	-1.6	-2.8	0.1
Cc1ccc(CCNC(=O)CS(=O)Cc2nc(-c3cccs3)oc2C)cc1 (stereo unspecified)	3.6	-7.0	3.5	0.3	12.2	-1.2
CCOC(=O)N=Nc1c2ccccc2c2nc3no[nH]c3nc12	1.7	50.4*	-5.2	5.3	-3.3	-15.0
Cc1cc(Oc2ccc(N)cn2)cc(C)c1Cl	-1.5	-4.7	-0.7	0.0	3.0	3.5
c1ccc(-c2nc(NCCCN3CCOCC3)c3ccccc3n2)cc1	-1.2	-3.8	0.3	51.0*	0.7	3.1
N#CCc1cc2ccc3cccc4ccc(c1)c2c34	2.2	2.0	-18.4	3.0	-4.2	-11.5
